Measured values: ChEMBL document CHEMBL2021818, “Novel desosamine-modified 14- and 15-membered macrolides without antibacterial activity” (2012)

Experiments:
Format in all cases: functional
[1] = system: Staphylococcus aureus; test: Antibacterial activity against Staphylococcus aureus ATCC 13709 after 24 hrs at 37 degC by CLSI protocol based microdilution method; settings: ATCC 13709, 24 h
Procedure, shortened: (§1)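 Macrolide-susceptible strains, broth microdilution MIC per CLSI. Media: Mueller–Hinton broth (MHB) for S. aureus and M. catarrhalis, MHB plus 5% horse serum for streptococci, Haemophilus test medium for H. influenzae. Compounds dissolved in DMF (5 mg/mL stock) and serially twofold diluted in medium over 64 to 0.125 µg/mL. MIC read after 24 h incubation at 37 °C.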

[2] = system: Streptococcus pneumoniae; test: Antibacterial activity against Streptococcus pneumoniae ATCC […] after 24 hrs at 37 degC by CLSI protocol based microdilution method; procedure, shortened: as §1
[3] = system: Streptococcus pyogenes; test: Antibacterial activity against Streptococcus pyogenes ATCC 700294 after 24 hrs at 37 degC by CLSI protocol based microdilution method; settings: ATCC 700294, 24 h; procedure, shortened: as §1
[4] = system: Moraxella catarrhalis; test: Antibacterial activity against Moraxella catarrhalis ATCC 23246 after 24 hrs at 37 degC by CLSI protocol based microdilution method; settings: ATCC 23246, 24 h; procedure, shortened: as §1
[5] = system: Haemophilus influenzae; test: Antibacterial activity against Haemophilus influenzae ATCC 49247 after 24 hrs at 37 degC by CLSI protocol based microdilution method; settings: ATCC 49247, 24 h; procedure, shortened: as §1

- MIC [1]: > 64 µg/mL
- MIC [2]: > 64 µg/mL
- MIC [3]: > 64 µg/mL
- MIC [4]: > 64 µg/mL
- MIC [5]: > 64 µg/mL
Compound: C=CCN1C(=O)O[C@H]2[C@H](O[C@@H]3[C@@H](C)[C@H](O[C@H]4C[C@@](C)(OC)[C@@H](O)[C@H](C)O4)[C@@H](C)C(=O)O[C@H](CC)[C@@](C)(O)[C@H](O)[C@@H](C)N(C)C[C@H](C)C[C@@]3(C)O)O[C@H](C)C[C@@H]21
